Assay outcomes deposited in PubChem BioAssay by several laboratories.
FAS-TE inh: FAS thioesterase (human) inhibition | P49327 | recombinant FAS-TE, OMFH fluorogenic substrate, fluorescence endpoint | inhibition, % at 15 µM | 360,000 compounds, 0.67% hits;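 active = compounds whose normalised, plate-corrected inhibition of enzyme fluorescence in the single-dose primary screen is 50% or more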;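 note: 0% = DMSO with enzyme and 100% = substrate without enzyme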
Target sequence (P49327 whole entry, looked up): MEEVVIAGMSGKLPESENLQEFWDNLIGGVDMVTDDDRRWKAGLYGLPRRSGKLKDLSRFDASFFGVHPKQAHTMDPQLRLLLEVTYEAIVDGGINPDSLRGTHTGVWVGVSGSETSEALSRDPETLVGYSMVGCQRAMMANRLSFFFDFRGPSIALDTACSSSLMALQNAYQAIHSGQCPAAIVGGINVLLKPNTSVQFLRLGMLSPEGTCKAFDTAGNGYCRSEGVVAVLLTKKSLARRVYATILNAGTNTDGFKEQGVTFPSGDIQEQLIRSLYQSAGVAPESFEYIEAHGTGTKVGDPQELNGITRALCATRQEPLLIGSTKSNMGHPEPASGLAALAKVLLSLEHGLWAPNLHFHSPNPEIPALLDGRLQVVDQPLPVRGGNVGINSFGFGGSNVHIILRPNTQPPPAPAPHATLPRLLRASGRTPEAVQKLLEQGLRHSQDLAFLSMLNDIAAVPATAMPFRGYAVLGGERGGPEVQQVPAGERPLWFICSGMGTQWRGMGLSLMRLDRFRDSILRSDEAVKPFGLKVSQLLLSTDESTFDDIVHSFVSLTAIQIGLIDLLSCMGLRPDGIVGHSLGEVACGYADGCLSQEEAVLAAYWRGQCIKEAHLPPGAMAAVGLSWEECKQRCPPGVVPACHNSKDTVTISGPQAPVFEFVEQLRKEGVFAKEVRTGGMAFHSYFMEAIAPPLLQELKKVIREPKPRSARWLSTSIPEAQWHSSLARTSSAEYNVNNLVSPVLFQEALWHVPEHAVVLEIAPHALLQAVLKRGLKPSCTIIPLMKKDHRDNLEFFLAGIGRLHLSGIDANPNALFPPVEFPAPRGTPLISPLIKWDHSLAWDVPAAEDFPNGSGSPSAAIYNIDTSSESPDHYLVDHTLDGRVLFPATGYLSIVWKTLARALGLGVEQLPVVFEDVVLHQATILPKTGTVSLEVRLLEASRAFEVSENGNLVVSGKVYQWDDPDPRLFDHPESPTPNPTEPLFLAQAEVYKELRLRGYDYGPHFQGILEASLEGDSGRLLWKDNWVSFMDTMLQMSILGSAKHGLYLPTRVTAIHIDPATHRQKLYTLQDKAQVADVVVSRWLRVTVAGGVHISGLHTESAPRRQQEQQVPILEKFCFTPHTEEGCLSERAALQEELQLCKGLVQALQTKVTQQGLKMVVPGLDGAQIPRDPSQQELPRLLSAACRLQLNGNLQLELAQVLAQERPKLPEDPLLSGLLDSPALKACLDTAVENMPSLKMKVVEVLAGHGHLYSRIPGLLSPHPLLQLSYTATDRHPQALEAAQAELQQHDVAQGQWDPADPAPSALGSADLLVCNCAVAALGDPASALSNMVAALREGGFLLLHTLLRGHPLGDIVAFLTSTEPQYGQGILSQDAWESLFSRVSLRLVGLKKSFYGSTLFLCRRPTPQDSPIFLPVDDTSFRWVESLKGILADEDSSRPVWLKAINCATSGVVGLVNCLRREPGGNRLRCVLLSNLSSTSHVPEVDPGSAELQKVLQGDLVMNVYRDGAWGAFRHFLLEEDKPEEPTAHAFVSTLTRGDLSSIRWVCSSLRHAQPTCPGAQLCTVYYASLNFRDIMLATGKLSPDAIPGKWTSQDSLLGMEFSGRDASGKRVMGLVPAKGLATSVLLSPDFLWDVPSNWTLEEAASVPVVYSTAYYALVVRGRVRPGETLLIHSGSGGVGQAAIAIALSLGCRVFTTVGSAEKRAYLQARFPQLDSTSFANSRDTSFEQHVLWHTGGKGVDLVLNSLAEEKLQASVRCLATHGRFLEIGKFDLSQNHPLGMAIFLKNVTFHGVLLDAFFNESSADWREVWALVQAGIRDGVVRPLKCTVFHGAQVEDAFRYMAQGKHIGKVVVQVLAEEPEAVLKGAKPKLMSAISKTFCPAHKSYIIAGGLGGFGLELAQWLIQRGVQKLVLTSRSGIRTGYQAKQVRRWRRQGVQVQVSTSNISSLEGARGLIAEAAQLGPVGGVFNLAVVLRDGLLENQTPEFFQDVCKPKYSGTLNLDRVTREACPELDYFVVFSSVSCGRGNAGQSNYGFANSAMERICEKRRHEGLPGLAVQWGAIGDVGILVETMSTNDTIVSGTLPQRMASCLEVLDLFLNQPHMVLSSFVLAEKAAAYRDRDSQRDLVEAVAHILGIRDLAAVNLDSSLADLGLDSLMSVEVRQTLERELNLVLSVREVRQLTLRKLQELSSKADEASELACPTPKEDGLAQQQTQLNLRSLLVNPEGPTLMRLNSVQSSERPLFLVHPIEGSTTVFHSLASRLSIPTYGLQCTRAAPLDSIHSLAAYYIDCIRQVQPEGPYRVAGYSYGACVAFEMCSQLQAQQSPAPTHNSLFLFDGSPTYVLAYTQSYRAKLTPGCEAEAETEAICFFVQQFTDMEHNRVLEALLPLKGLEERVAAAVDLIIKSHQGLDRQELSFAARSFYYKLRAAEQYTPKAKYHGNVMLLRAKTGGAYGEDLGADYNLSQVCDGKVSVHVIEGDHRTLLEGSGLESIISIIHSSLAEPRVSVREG
Arrestin-AP2 inh: blocks beta-arrestin peptide binding to AP2 adaptin. FITC-arrestin peptide / GST-AP2 beads, flow cytometry; AP2 beta2 appendage carries R879A mutation. inhibition, % at 10 µM. 340,000 compounds, 0.31% hits. AID 504490;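 active = inhibition above a set limit, near 3 SD of compounds lacking own fluorescence, cut at about 54% in these data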;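 note: plate controls were DMSO wells for no effect and 5 µM unlabelled arrestin peptide for full effect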
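System: GST-AP2 R879A bound to glutathione beads, E. coli-expressed. Also added: 50 nM FITC-arrestin peptide. Schedule: compound with beads 12 min RT, then probe 1 h RT. Signal: bead flow cytometry, FITC channel. Read-out basis: percent response.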
ADAM10 inh: inhibits human ADAM10 | recombinant ADAM10, EDANS/DABCYL FRET peptide cleavage, 3 h | AID 720582 | 370,000 compounds, 0.62% hits | inhibition, % at 7 µM | O14672;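 active = inhibition above a per-campaign cutoff equal to the mean of compounds falling between control-based bounds plus 3 SD, cut at about 20% in these data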;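 note: 0% = DMSO wells while the 100% control is not disclosed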
NRP1-CendR mod: modulators of CendR peptide binding to human neuropilin-1; O14786; FAM-RPARPAR peptide binding to NRP-1, fluorescence polarization; inhibition, % at 25 µM; 360,000 compounds, 0.85% hits; AID 602438;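 active = inhibition or corrected inhibition above about 18%, plus a signal ratio from 0.5 to 1.5, limit read from the data, passing the limit was not always enough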
ADAM17 inh: inhibitors of human ADAM17 | inhibition, % at 6.95 µM | recombinant ADAM17, EDANS/DABCYL FRET peptide cleavage | AID 720648 | 370,000 compounds, 0.83% hits | P78536;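 active = inhibition above the mean of compounds lying between control limits plus 3 SD, set per campaign, cut at about 8.5% in these data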;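 note: 0% = DMSO-only wells as the low control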
CaV13 ICDI inh: Disruptors of the CACNA1D IQ motif to Ca2+-dependent inactivation inhibitor domain association, primary screening, Förster resonance energy transfer in intact living … | HEK cells, CFP/YFP FRET ICDI-IQ, plate reader, 10 min; percent FRET-ratio fall versus neutral wells | inhibition, % at 12.3 µM | 340,000 compounds, 0.098% hits | AID 743397;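 active = mean replicate inhibition of at least 30% and at least 1% of replicates passing that level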;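 note: 0% = median of the neutral control wells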
ADAM10 ctr: ADAM10 inhibition, counter-screen for ADAM17 exosite hits; shares compounds with ADAM17 inh; recombinant ADAM10, EDANS/DABCYL FRET peptide cleavage, 3 h; inhibition, % at 6.95 µM; 2,900 compounds, 47% hits; AID 743256;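 active = mean inhibition over the triplicate runs exceeds the activity threshold set in the earlier primary screen, cut at about 20% in these data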;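 note: 0% = DMSO wells and 100% = marimastat wells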
ADAM17 confirm: human ADAM17 inhibition, confirmation; AID 743257; inhibition, % at 6.95 µM; recombinant ADAM17, EDANS/DABCYL QFRET peptide cleavage; 2,900 compounds, 65% hits; shares compounds with ADAM17 inh;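 active = mean inhibition across replicates above the hit cutoff set in the primary screen, cut at about 8.5% in these data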;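 note: 0% = DMSO wells and 100% = marimastat wells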
* hit, by the source's call; · = no result given. Compounds with a hit are over-represented: about 2.9% of the library has one in this group of screens.

SMILES	FAS-TE inh	Arrestin-AP2 inh	ADAM10 inh	NRP1-CendR mod	ADAM17 inh	CaV13 ICDI inh	ADAM10 ctr	ADAM17 confirm
O=C(O)CCC(=O)c1c[nH]c2ccccc12	-12	-10	1	-6	8.9*	-3	9	20*
CC(C)CC1NC(=O)c2ccc(Cl)cc2-n2c1nc1cc(F)ccc1c2=O (centres undefined)	·	·	9	·	11*	-9	21*	12*
CCN(CC)S(=O)(=O)c1ccc(C(=O)OCn2nnc3ccccc3c2=O)cc1	18	-16	12	-8	10*	·	7	5
CCS(=O)(=O)N1CCN(Cc2ccccc2OC)CC1	-10	7	5	3	10*	·	-6	-3
CCCCOP(=O)(OCCCC)C(O)c1ccc(Br)cc1 (centres undefined)	4	3	11	4	11*	-8	-6	0
Cc1nn(CCCC(=O)Nc2cc(Oc3ccccc3)cc([N+](=O)[O-])c2)c(C)c1[N+](=O)[O-]	42	32	17	1	12*	-4	39*	20*
Cc1ccc(-n2c(C)cc(C(=O)Cn3nc(C(=O)O)c4ccccc4c3=O)c2C)cc1	49	-1	-2	-14	-2	-8	·	·
COc1ccc2cc(C(c3nnnn3CC3CCCO3)N3CCOCC3)c(=O)[nH]c2c1 (centres undefined)	-8	25	-36	3	-9	-5	·	·
Cc1cccc(N2CCN(c3ccc(N4C(=O)CCCC4=O)cc3[N+](=O)[O-])CC2)c1C	-7	22	2	4	14*	-14	10	8
C=CC[C@@H](Cc1ccc(F)cc1)C(=O)OC[C@H]1CCCN1C(=O)[C@@H](CC=C)CC(=O)N(CCO)Cc1ccccc1	17	-6	-2	6	8	-5	·	·
O=C(Nc1ccccc1Oc1ccccc1)c1cc([N+](=O)[O-])ccc1Cl	49	4	-3	2	8.9*	-3	0	3
COc1cc(S(=O)(=O)n2ccc(C)n2)c(C)cc1C	-1	·	-2	2	2	0	·	·
CCOC(=O)C1=NOC(C(=O)NC2CCCC2)(C(=O)c2ccc(OC)cc2)C1 (centres undefined)	·	·	-1	·	2	·	·	·
S=C(NCc1ccc(Cl)cc1)Nc1ccc(Cl)cc1Cl	-3	15	13	0	2	-3	·	·
CC(=O)Nc1ccc(C(C)=NNC(=O)C2CCCC2)cc1	-4	·	2	0	0	-5	·	·
CC(C)(C)c1ccc(CC(=O)N2CCC2(C)C(=O)NCc2cccs2)cc1 (centres undefined)	5	·	-1	-11	2	-12	·	·
CCCCN(C(=O)C1CC(=O)N(c2ccc(C)cc2)C1)c1c(N)n(CCC)c(=O)[nH]c1=O (centres undefined)	-5	-2	-1	-4	11*	-5	-5	-2
COc1ccc(C(=O)NCc2cc(C)nc3ccccc23)cc1	-6	18	4	0	2	-18	·	·
CC1(C(=O)NS(=O)(=O)c2cccc(Cl)c2)CCN1C(=O)Cc1ccc(-c2ccccc2)cc1 (centres undefined)	-8	·	3	-2	9.0*	-5	8	6
Cc1cccc(NC(=S)N/N=C/c2cccc([N+](=O)[O-])c2)c1	24	6	·	0	·	·	·	·
O=C(OCc1nc2scc(-c3ccccc3)c2c(=O)[nH]1)c1cc(Cl)ccc1[N+](=O)[O-]	34	·	12	9	8.6*	-6	1	4
COc1cc(OC)c(C(=O)OCC(=O)NCC2CCCCC2)cc1OC	-1	2	-1	10	-4	-4	·	·
O=C(c1cccs1)N1N=C(c2ccc(O)cc2)CC1c1ccccc1 (centres undefined)	6	-2	-63	5	-17	-5	·	·
O=C(NCCc1nc2ccccc2n1C/C=C/c1ccccc1)C1CCCCC1	·	·	12	·	0	·	·	·
COc1cc(OC)cc(-c2cn[nH]c2N)c1	-6	10	14	-5	9.1*	-4	13	13*
SMILES	FAS-TE inh	Arrestin-AP2 inh	ADAM10 inh	NRP1-CendR mod	ADAM17 inh	CaV13 ICDI inh	ADAM10 ctr	ADAM17 confirm
O=C(Nc1ccc(Br)cc1)OCCCN1CCC2(CCCCC2)C1=O	·	·	-24	·	0	·	·	·
Cc1nc2c(OCc3cc(Cl)cc(Cl)c3)cccn2c1N(C)C(=O)CCC1CCCC1	27	·	8	-1	11*	-8	12	10*
C=C(C)CNC(=S)NNC(=O)CCn1c2ccc(Cl)cc2c2cc(Cl)ccc21	23	3	19	3	9.7*	-6	37*	23*
COc1ccccc1NS(=O)(=O)c1cc(NC(=O)Nc2ccccc2)ccc1N1CCCCC1	21	-10	13	-6	8.8*	-5	4	8
O=C(CC1SC(=O)N(c2ccccc2)C1=O)Nc1ccccc1 (centres undefined)	-3	0	12	3	9.3*	-7	1	16*
COc1ccccc1/C=C/C1C(C(=O)OCC(C)C)=C(C)N=C2SCCC(=O)N21 (centres undefined)	21	-4	15	8	11*	-4	20	12*
OCC[C@H]1C[C@H](O)[C@@H](O)[C@]2(OCc3ccccc32)O1	-4	1	-5	10	-4	-11	·	·
COC(=O)[C@]12C[C@H](CC(=O)N3CCSCC3)C(=O)N(Cc3ccc(Cl)cc3Cl)C1=C[C@H](C(C)C)O[C@@H]2C1CC1	·	·	-2	·	-3	·	·	·
C[C@H](NC(=O)c1ccccc1)C(=O)N1CCN(Cc2ccc3c(c2)OCO3)CC1	-10	-7	-16	-9	-2	-2	·	·
O=S(=O)(Cc1ccc(Cl)cc1)C1CCCCC1O (centres undefined)	-3	2	7	10	11*	-2	-11	-3
O=C(NCCC1CCCCN1S(=O)(=O)c1ccccc1)C(=O)Nc1ccc(F)cc1 (centres undefined)	21	17	-11	1	9.7*	-7	11	8
O=C1NC(Cc2ccc(O)cc2)c2nc3ccc(Cl)cc3c(=O)n2-c2cc3ccccc3cc21 (centres undefined)	19	·	-3	-10	2	-3	·	·
CN(C)c1ccc(/C=N/NC(N)=S)cc1[N+](=O)[O-]	3	14	2	-4	10*	-3	28*	15*
